Reference: ChEMBL document CHEMBL1124344, “5-Piperazinylalkyl-2(3H)-oxazolones with neuroleptic activity” (J Med Chem, 1989)

How the values were obtained:
[1] = system: Mus musculus; test: Activity of inclined screen in mouse, after 1 hour of peroral administration in mouse; format: functional; settings: po
Outline: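 Male mice dosed orally (arabic gum suspension, 10 mL/kg, fasted overnight) 1 or 5 h before testing. Placed for 1 h on a wire screen bent at 60° to the horizontal. Ataxic or miorelaxed mice slide off. ED50 is the dose at which 50% of mice fall, by probit analysis. Ten animals per dose, with vehicle controls.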

[2] = system: Mus musculus; test: Antagonistic activity against amphetamine-induced hypermotility, after 1 hour of peroral administration in mouse; format: functional; settings: po
Outline: (§1)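 Male mice in groups of five, fasted overnight, given oral drug in arabic gum suspension (10 mL/kg) 1 or 5 h ahead. Amphetamine 4 mg/kg ip given 30 min after drug. Ten minutes later locomotion is recorded for 15 min in a photocell actophotometer. ED50 is 50% reduction versus control hypermotility, by probit analysis. Parenthetical entries give the maximal dose and percent activity.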

[3] = system: Mus musculus; test: Antagonistic activity against amphetamine-induced hypermotility, after 5 hour of peroral administration in mouse; format: functional; settings: po; outline: as §1
[4] = system: Mus musculus; test: Anticonvulsant activity against tryptamine-induced convulsions, after 1 hour of peroral administration in mouse; format: functional; settings: po
Outline: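 Compounds were dosed as bases suspended in arabic gum at 10 mL/kg orally, after an overnight fast, with vehicle controls. Protection meant no bilateral forepaw clonic seizures or head twitches (tryptamine), or no tonic hind-limb extension (the other two). ED50 is the dose protecting 50%, by probit analysis.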

[5] = system: Mus musculus; test: Inhibition against apomorphine-induced climbing, after 5 hour of peroral administration in mouse; format: functional; settings: po
Outline: (§2)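 Mice were dosed orally (gum arabic suspension, 10 mL/kg, fasted), then given apomorphine 1 mg/kg sc and placed in cylindrical cages with vertical metal bars. Climbing was scored 0 for four paws on the floor, 1 for forefeet on the wall, 2 for four paws on the wall. ED50 is the dose halving the control score.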

[6] = system: Mus musculus; test: Inhibition against apomorphine-induced turning, after 1 hr of peroral administration in mouse; format: functional; settings: po
Outline: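 Mice were lesioned unilaterally with intranigrostriatal 6-hydroxydopamine (20 µg). At 7 days, strong contraversive turners 15 min after apomorphine 2 mg/kg ip were selected. A week later they were dosed orally and rechallenged. Fewer than six full rotations in 2 min counted as protection. ED50 is the dose protecting 50%.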

[7] = system: Mus musculus; test: Inhibition against apomorphine-induced climbing, after 1 hour of peroral administration in mouse; format: functional; settings: po; outline: as §2
[8] = system: Mus musculus; test: Contractile activity in skeletal muscles, after 1 hour of peroral administration in mouse; format: functional; settings: Muscle tissue, po
Outline: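 Male mice were placed for 1 h on a 60° inclined wire screen just after dosing and 4 h later. In a second test, trained mice hung by the forepaws from a horizontal 1.8 mm wire 15 cm up; normal mice touch it with a hind paw within 2 s and stay ≥1 min. ED50 is the dose making 50% fall. Dosing was oral in gum arabic suspension at 10 mL/kg after an overnight fast.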

[9] = system: Mus musculus; test: Suppression of aggressive behavior, after 5 hour of peroral administration in mouse; format: functional; settings: po
Outline: (§3)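 Male mice made aggressive by isolation in individual black cages for about 1 month plus weekly testosterone cyclopentylpropionate 250 mg/kg sc; pairs preselected for attack on a nonisolated male within 15 min. Oral dosing (arabic gum, 10 mL/kg) 1 or 5 h before test, overnight fast. ED50 = dose suppressing aggression in 50% of animals, probit analysis.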

[10] = system: Mus musculus; test: Potentiation against pentobarbital-induced sleeping, after 1 hour of peroral administration in mouse; format: functional; settings: po
Outline: (§4)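 Female mice fasted overnight, dosed orally 1 or 5 h beforehand as arabic gum suspension, 10 mL/kg, with vehicle controls. Subhypnotic pentobarbital 10 mg/kg iv; 3 min later placed on back, effect scored as complete loss of righting reflex for at least 15 s. ED50 = dose producing this in 50% of mice, probit analysis.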

[11] = system: Mus musculus; test: Potentiation against pentobarbital-induced sleeping, after 5 hour of peroral administration in mouse; format: functional; settings: po; outline: as §4
[12] = species: Rattus norvegicus; test: Body weight gain, after 2 hour period of conditioned feeding in rats; format: functional
Outline: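 Female rats (250–280 g) were kept singly on a 22-h food deprivation schedule, with pellets 10–12 a.m. and water always available. After 30–40 days of training they were dosed 1 h before the 2-h feeding and weighed before and after it. Weight gain was expressed as a percentage of the two preceding control days. ED50 is the dose giving 50% reduction.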

[13] = system: Rattus norvegicus; test: Activity to evoke catalepsy, after 1 hour of peroral administration in rats; format: functional; settings: po
Outline: (§5)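 Rats fasted overnight and given oral doses in arabic gum suspension (10 mL/kg), 1 h before screening or 1 and 5 h before profile testing. Forelegs placed on a horizontal bar 7 cm high, three times at 5-min intervals. Immobility of at least 15 s counts as catalepsy. ED50 is the dose giving catalepsy in 50% of rats, by probit analysis. Parenthetical entries give the maximal dose and percent activity.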

[14] = system: Rattus norvegicus; test: Antagonistic activity against amphetamine-induced stereotypy, after 1 hour of peroral administration in rats; format: functional; settings: po
Outline: (§6)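 Male rats dosed orally (arabic gum suspension, 10 mL/kg, fasted overnight) 1 or 5 h beforehand. Amphetamine 7.5 mg/kg iv, with stereotyped movements scored as present or absent 1 h later. ED50 is the dose inhibiting stereotypy in 50% of rats, by probit analysis. Parenthetical entries give the maximal dose and percent activity.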

[15] = system: Rattus norvegicus; test: Antagonistic activity against amphetamine-induced stereotypy, after 5 hour of peroral administration in rats; format: functional; settings: po; outline: as §6
[16] = system: Rattus norvegicus; test: Antagonistic activity against apomorphine-induced stereotypy, after 1 hour of peroral administration in rats; format: functional; settings: po
Outline: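 Male rats fasted overnight and given oral doses in arabic gum suspension (10 mL/kg) 1 h, or 1 and 5 h, before challenge. Apomorphine 3 mg/kg iv, with stereotypy observed 20 min later. ED50 is the dose inhibiting stereotypy in 50% of rats, per Janssen's method. Parenthetical entries give the maximal dose and percent activity.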

[17] = system: Rattus norvegicus; test: Inhibition against conditioned avoidance response, after 1 hour of peroral administration in rats; format: functional; settings: po
Outline: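 Male rats were trained in a shuttle box to avoid grid-floor shock by crossing compartments during a warning period. Dosing was oral as a gum arabic suspension at 10 mL/kg after an overnight fast. Percent inhibition was computed against a pretraining test. ED50 is the dose giving 50% inhibition.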

[18] = system: Canis familiaris; test: Antagonistic activity against apomorphine-induced emesis, after 5 hour of peroral administration in dogs; format: functional; settings: Canis lupus familiaris, po
Outline: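 Male and female dogs pretreated orally, then challenged with apomorphine 0.3 mg/kg sc. Complete protection from vomiting for 30 min after apomorphine is the criterion. ED50 is the dose protecting 50% of dogs, per Janssen's method.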

[19] = system: Mus musculus; test: Antagonistic activity against amphetamine-induced Hypermobility in mouse by administering perorally; format: functional; settings: po; outline: as §1
[20] = system: Mus musculus; test: Inhibition of spontaneous motor activity in mouse, by administering perorally; format: functional; settings: po
Outline: (§7)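 Mice fasted overnight, then dosed orally with compound (weighed as base) suspended in arabic gum, 10 mL/kg, with vehicle controls; 1 h pretreatment for screening tests, 1 or 5 h for others. Groups of five; locomotor activity counted 10 min in photocell activity cage, at least two groups per dose. ED50 = dose giving 50% inhibition versus controls, by probit analysis.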

[21] = system: Mus musculus; test: Suppression of aggressive behavior, after 1 hour of peroral administration in mouse; format: functional; settings: po; outline: as §3
[22] = Lethal dose in mice (LD50) following i.p. dosing; format: toxicity, organism-based; settings: mouse, in vivo, ip
Outline: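 Acute toxicity tested in mice by the intraperitoneal route. LD50 is the dose killing 50% of treated mice, computed by Finney probit analysis; values are approximate.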

[23] = system: Rattus norvegicus; test: Activity to evoke catalepsy, after 5 hour of peroral administration in rats; format: functional; settings: po; outline: as §5
[24] = system: Mus musculus; test: Inhibition of spontaneous motor activity, after 1 hour of peroral administration in mouse; format: functional; settings: po; outline: as §7

Row | Structure (SMILES) | ED50 [1] [mg/kg] | ED50 [2] [mg/kg] | ED50 [3] [mg/kg] | ED50 [4] [mg/kg] | ED50 [5] [mg/kg] | ED50 [6] [mg/kg] | ED50 [7] [mg/kg] | ED50 [8] [mg/kg] | ED50 [9] [mg/kg] | ED50 [10] [mg/kg] | ED50 [11] [mg/kg] | ED50 [12] [mg/kg] | ED50 [13] [mg/kg] | ED50 [14] [mg/kg] | ED50 [15] [mg/kg] | ED50 [16] [mg/kg] | ED50 [17] [mg/kg] | ED50 [18] [mg/kg] | ED50 [19] [mg/kg] | ED50 [20] [mg/kg] | other results
1 | CN(C)CCCN1c2ccccc2Sc2ccc(Cl)cc21 [CHLORPROMAZINE] | 5.4 | 4.1 | 2.4 | 3.4 | 2.2 | 4.4 | 2 | 36.5 | 3.1 | 3.2 | 3.3 | 6 | 10.3 | 19.4 | 13.6 | 28.9 | 6.8 |  |  |  | 
2 | COc1ccccc1N1CCN(CCCC(=O)c2ccc(F)cc2)CC1 [FLUANISONE] | 49 | 16.4 | 18 | 12.5 | 15 | 14.7 | 5 | 20 | 20.1 | 20.7 |  |  | 18 | 17.8 | 50 | 63.2 | 25 | 8.6 | 16.4 | 7.7 | ED50 [21]: 6.1 mg/kg; LD50 [22]: 180 mg/kg; ED50 [23]: 13.9 mg/kg
3 | O=C(CCCN1CCC(O)(c2ccc(Cl)cc2)CC1)c1ccc(F)cc1 [HALOPERIDOL] | 6.8 | 0.12 | 0.28 | 1.1 | 0.045 | 0.32 | 0.12 |  | 0.29 | 7 | 3.1 | 0.3 | 15.4 | 0.27 | 0.39 | 1.1 | 0.23 |  |  |  | ED50 [24]: 0.16 mg/kg
4 | O=c1[nH]c(-c2ccc(F)cc2)c(CCN2CCN(c3cc(Cl)cc(Cl)c3)CC2)o1 [LODIPERONE] |  | 1.5 | 1.9 |  | 0.21 | 0.84 | 0.37 | 200 | 8.5 |  |  | 2.2 |  | 13.5 | 4.2 |  |  | 2.5 | 1.5 | 2.7 | ED50 [21]: 23.8 mg/kg; ED50 [24]: 2.7 mg/kg; LD50 [22]: > 2000 mg/kg; ED50 [23]: 24.3 mg/kg
5 | COc1ccccc1N1CCN(CCc2oc(=O)[nH]c2-c2ccc(F)cc2)CC1 [ZOLOPERONE] | 91 | 4 | 15 | 9.8 | 4 | 15.9 | 0.42 |  | 4.7 | 41.1 | 37.3 | 7.1 | 55.6 | 5.3 | 12.4 | 10.4 | 3.5 | 1.5 | 4 | 4.6 | ED50 [21]: 4.7 mg/kg; ED50 [24]: 4.6 mg/kg; LD50 [22]: > 2000 mg/kg; ED50 [23]: 21.5 mg/kg
